Assay results reported in ChEMBL document CHEMBL3576771, “Molecular determinants of biased agonism at the dopamine D₂ receptor” (J Med Chem, 2015).

Key:
[1] = target: D(1A) dopamine receptor (Homo sapiens, UniProt P21728); assay: Displacement of [3H]SCH23390 from human dopamine D1 receptor transfected in HEK293 cells after 1 hr by scintillation counting analysis; assay type: cell-based
[2] = target: D(1B) dopamine receptor (Homo sapiens, UniProt P21918); assay: Displacement of [3H]SCH23390 from human dopamine D5 receptor transfected in HEK293 cells after 1 hr by scintillation counting analysis; assay type: cell-based
Sequence of D(1B) dopamine receptor (P21918 whole entry): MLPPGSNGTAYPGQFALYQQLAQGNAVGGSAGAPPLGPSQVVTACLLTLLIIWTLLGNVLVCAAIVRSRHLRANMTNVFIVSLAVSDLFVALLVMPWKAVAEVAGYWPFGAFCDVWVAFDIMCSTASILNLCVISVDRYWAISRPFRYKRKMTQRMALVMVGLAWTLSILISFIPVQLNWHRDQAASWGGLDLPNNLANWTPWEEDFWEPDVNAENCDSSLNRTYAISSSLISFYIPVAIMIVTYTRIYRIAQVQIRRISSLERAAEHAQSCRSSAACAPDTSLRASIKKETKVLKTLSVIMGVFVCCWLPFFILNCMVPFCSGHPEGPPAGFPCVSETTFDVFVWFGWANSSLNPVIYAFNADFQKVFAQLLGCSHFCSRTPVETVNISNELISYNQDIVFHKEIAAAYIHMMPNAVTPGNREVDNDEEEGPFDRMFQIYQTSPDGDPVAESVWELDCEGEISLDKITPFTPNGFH

[3] = target: T1, D(2) dopamine receptor (Homo sapiens, UniProt P14416); assay: Displacement of [3H]spiperone from human dopamine D2L receptor transfected in CHO cells after 1 hr by scintillation counting analysis; assay type: cell-based
T1 sequence (P14416 whole entry): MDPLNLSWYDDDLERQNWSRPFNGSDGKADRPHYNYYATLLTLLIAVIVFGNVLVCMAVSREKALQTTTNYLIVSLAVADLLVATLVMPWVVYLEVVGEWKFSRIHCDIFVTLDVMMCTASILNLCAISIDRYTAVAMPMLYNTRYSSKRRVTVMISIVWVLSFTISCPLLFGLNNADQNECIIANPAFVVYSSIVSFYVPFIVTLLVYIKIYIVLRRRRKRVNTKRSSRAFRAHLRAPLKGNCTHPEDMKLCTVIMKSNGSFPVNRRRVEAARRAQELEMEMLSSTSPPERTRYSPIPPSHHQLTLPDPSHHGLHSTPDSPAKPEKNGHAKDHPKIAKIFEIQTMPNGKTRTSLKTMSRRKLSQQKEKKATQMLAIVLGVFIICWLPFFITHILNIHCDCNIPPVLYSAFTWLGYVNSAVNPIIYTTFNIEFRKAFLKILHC

[4] = target: T1, D(2) dopamine receptor; assay: Displacement of [3H]spiperone from human dopamine D2S receptor transfected in CHO cells after 1 hr by scintillation counting analysis; assay type: cell-based
[5] = target: D(3) dopamine receptor (Homo sapiens, UniProt P35462); assay: Displacement of [3H]spiperone from human dopamine D3 receptor transfected in CHO cells after 1 hr by scintillation counting analysis; assay type: cell-based
Sequence of D(3) dopamine receptor (P35462 whole entry): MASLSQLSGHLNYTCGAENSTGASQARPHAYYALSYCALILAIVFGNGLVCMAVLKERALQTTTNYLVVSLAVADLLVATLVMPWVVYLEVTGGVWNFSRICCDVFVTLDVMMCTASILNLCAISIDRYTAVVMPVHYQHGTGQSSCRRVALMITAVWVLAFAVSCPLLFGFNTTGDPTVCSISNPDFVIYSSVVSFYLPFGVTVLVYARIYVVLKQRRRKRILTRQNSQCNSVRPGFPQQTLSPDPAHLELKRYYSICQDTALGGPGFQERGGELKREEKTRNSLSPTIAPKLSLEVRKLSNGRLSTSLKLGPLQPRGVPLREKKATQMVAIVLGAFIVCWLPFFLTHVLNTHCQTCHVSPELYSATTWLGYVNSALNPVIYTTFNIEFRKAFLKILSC

[6] = target: T2, D(4) dopamine receptor (Homo sapiens, UniProt P21917); assay: Displacement of [3H]spiperone from human dopamine D4.4 receptor transfected in CHO cells after 1 hr by scintillation counting analysis; assay type: cell-based
T2 sequence (P21917 whole entry): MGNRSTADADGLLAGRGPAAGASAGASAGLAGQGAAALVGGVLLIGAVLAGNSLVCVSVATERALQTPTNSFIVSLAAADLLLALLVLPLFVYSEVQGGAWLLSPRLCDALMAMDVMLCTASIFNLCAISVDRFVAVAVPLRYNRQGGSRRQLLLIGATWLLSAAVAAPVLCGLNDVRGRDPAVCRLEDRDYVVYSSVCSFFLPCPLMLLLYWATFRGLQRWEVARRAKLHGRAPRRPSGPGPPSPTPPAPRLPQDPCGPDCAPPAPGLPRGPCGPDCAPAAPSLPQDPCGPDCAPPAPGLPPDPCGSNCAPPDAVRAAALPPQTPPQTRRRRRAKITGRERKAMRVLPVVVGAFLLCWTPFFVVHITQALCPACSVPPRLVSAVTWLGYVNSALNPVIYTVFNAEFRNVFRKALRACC

[7] = Displacement of [3H]WAY100635 from poricne cerebral cortex 5-HT1A receptor by scintillation counting analysis; assay type: tissue-based, Sus scrofa
[8] = target: 5-hydroxytryptamine receptor 2A (Homo sapiens, UniProt P28223); assay: Displacement of [3H]ketanserin from human 5-HT2A receptor transfected in HEK293 cells by scintillation counting analysis; assay type: cell-based
Sequence of 5-hydroxytryptamine receptor 2A (P28223 whole entry): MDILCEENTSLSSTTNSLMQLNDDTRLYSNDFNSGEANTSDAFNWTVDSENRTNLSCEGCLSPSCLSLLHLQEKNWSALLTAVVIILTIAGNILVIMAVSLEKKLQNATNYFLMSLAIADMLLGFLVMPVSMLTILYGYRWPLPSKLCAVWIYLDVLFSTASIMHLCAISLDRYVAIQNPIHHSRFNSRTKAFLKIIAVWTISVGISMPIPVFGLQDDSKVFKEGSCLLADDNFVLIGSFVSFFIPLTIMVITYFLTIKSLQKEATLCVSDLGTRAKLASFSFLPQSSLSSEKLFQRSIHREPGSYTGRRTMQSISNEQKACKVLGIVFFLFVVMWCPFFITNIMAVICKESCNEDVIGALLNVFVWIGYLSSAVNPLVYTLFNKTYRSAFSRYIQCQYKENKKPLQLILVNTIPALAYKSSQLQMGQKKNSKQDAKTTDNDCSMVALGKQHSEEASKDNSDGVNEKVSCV

[9] = Displacement of [3H]prazosin from poricne cerebral cortex alpha1 adrenergic receptor by scintillation counting analysis; assay type: tissue-based, Sus scrofa
[10] = target: T1, D(2) dopamine receptor; assay: Intrinsic activity at human dopamine D2S receptor expressed in HEK293 cells co-transfected with Galpha0i assessed as [35S]GTPgammaS binding after 30 mins by [35S]GTPgammaS incorporation assay; assay type: functional, cell-based
[11] = target: T1, D(2) dopamine receptor; assay: Intrinsic activity at human dopamine D2S receptor expressed in HEK293 cells co-transfected with Galpha0i assessed as [35S]GTPgammaS binding after 30 mins by [35S]GTPgammaS incorporation assay relative to quinpirole; assay type: functional, cell-based
Method in brief: (§1)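 HEK293 membranes cotransfected with D2L or D2S plus PTX-insensitive Gαo1; 30 μg/mL protein with compounds and 10 μM GDP preincubated 30 min, 37 °C; then 0.10 nM [35S]GTPγS for 30 min, 37 °C; GF/B filtration.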

[12] = target: T1, D(2) dopamine receptor; assay: Intrinsic activity at human dopamine D2S receptor expressed in HEK293 cells co-transfected with Galphai2 assessed as [35S]GTPgammaS binding after 30 mins by [35S]GTPgammaS incorporation assay; assay type: functional, cell-based
[13] = target: T1, D(2) dopamine receptor; assay: Intrinsic activity at human dopamine D2S receptor expressed in HEK293 cells co-transfected with Galphai2 assessed as [35S]GTPgammaS binding after 30 mins by [35S]GTPgammaS incorporation assay relative to quinpirole; assay type: functional, cell-based; details: in the assay text read “after 75 mins” for “after 30 mins”
Method in brief: (§2)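 Membranes from HEK293 cells cotransfected with D2L or D2S and PTX-insensitive Gαi2; 30 μg/mL protein, 10 μM GDP and compounds preincubated 30 min at 37 °C, then 0.10 nM [35S]GTPγS added for 75 min at 37 °C; filtration.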

[14] = target: T1, D(2) dopamine receptor; assay: Intrinsic activity at human dopamine D2L receptor expressed in HEK293 cells co-transfected with Galpha0i assessed as [35S]GTPgammaS binding after 30 mins by [35S]GTPgammaS incorporation assay; assay type: functional, cell-based
[15] = target: T1, D(2) dopamine receptor; assay: Intrinsic activity at human dopamine D2L receptor expressed in HEK293 cells co-transfected with Galpha0i assessed as [35S]GTPgammaS binding after 30 mins by [35S]GTPgammaS incorporation assay relative to quinpirole; assay type: functional, cell-based; method in brief: as §1
[16] = target: T1, D(2) dopamine receptor; assay: Intrinsic activity at human dopamine D2L receptor expressed in HEK293 cells co-transfected with Galphai2 assessed as [35S]GTPgammaS binding after 30 mins by [35S]GTPgammaS incorporation assay; assay type: functional, cell-based
[17] = target: T1, D(2) dopamine receptor; assay: Intrinsic activity at human dopamine D2L receptor expressed in HEK293 cells co-transfected with Galphai2 assessed as [35S]GTPgammaS binding after 30 mins by [35S]GTPgammaS incorporation assay relative to quinpirole; assay type: functional, cell-based; details: in the assay text read “after 75 mins” for “after 30 mins”; method in brief: as §2
[18] = target: T1, D(2) dopamine receptor; assay: Agonist activity at ARMS2-PK2-tagged human dopamine D2S receptor expressed in HEK293 cells co-expressing (EA)-tagged beta arrestin fusion protein assessed as recruitment of beta-arrestin-2 after 5 hrs by chemiluminescence assay; assay type: cell-based
[19] = target: T1, D(2) dopamine receptor; assay: Agonist activity at ARMS2-PK2-tagged human dopamine D2S receptor expressed in HEK293 cells co-expressing (EA)-tagged beta arrestin fusion protein assessed as recruitment of beta-arrestin-2 after 5 hrs by chemiluminescence assay relative to quinpirole; assay type: cell-based
Method in brief: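 Transient transfection of D2S (ProLink-tagged) into HEK293 cells stably expressing EA-tagged β-arrestin-2; 5000 cells seeded, 24 h.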

[20] = target: D(1A) dopamine receptor (Sus scrofa) (UniProt P50130); assay: Displacement of [3H]SCH23390 from porcine dopamine D1 receptor in striatal membranes after 1 hr by scintillation counting analysis
Sequence of D(1A) dopamine receptor (Sus scrofa) (P50130 whole entry, looked up): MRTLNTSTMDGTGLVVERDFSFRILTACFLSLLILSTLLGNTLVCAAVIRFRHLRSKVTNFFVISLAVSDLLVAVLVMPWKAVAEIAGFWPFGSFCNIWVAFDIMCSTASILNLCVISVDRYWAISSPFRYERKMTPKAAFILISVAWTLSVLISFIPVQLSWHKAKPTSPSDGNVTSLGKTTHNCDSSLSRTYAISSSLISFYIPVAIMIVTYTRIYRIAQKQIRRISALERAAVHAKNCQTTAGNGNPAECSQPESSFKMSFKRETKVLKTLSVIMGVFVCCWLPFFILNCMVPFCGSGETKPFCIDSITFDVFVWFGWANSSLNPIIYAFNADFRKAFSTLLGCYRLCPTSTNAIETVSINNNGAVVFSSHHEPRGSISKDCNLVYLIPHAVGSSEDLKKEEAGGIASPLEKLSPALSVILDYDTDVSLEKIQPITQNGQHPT

Sequence of D(1A) dopamine receptor (P21728 whole entry): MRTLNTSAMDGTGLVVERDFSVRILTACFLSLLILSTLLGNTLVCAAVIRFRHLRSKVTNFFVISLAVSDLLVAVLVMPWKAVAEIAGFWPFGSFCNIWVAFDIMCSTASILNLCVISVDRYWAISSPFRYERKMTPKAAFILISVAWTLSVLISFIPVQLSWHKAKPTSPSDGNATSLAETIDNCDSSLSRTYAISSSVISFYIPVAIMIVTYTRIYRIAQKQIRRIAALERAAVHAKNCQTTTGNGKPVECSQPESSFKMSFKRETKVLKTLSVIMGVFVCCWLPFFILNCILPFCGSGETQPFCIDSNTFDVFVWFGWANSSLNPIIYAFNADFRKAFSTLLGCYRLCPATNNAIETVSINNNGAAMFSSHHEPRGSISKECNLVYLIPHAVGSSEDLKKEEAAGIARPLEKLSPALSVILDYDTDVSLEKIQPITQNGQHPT

Compound: CCCCn1cc(CCCOc2ccc(C(=O)NCCCCN(CCC)[C@H]3CCc4c(O)cccc4C3)cc2OC)nn1
- Ki [1]: 2900 nM
- Ki [2]: 700 nM
- Ki [3]: 0.47 nM
- Ki [4]: 0.54 nM
- Ki [5]: 0.21 nM
- Ki [6]: 9.4 nM
- Ki [7]: 22 nM
- Ki [8]: 710 nM
- Ki [9]: 85 nM
- EC50 [10]: 2.1 nM
- Emax [11]: 110%
- EC50 [12]: 4 nM
- Emax [13]: 97%
- EC50 [14]: 3.1 nM
- Emax [15]: 90%
- EC50 [16]: 2.9 nM
- Emax [17]: 99%
- EC50 [18]: 1.4 nM
- Emax [19]: 94%

Compound: C#CC1=CC[C@@H](N(CCC)CCCCNC(=O)c2ccc(OCCCc3cn(CCCC)nn3)c(OC)c2)CO1
- Ki [1]: 2600 nM
- Ki [2]: 24000 nM
- Ki [3]: 1.6 nM
- Ki [4]: 2.9 nM
- Ki [5]: 0.63 nM
- Ki [6]: 30 nM
- Ki [7]: 130 nM
- Ki [8]: 8000 nM
- Ki [9]: 1000 nM
- EC50 [10]: 110 nM
- Emax [11]: 92%
- EC50 [12]: 660 nM
- Emax [13]: 94%
- EC50 [14]: 52 nM
- Emax [15]: 99%
- EC50 [16]: 28 nM
- Emax [17]: 61%
- EC50 [18]: 380 nM
- Emax [19]: 88%

Compound: C#CC1=CC[C@H](N(CCC)CCCCNC(=O)c2ccc(-c3ccccc3)cc2)CC1
- Ki [6]: 60 nM
- Ki [7]: 110 nM
- Ki [8]: 28000 nM
- Ki [9]: 1800 nM
- Emax [11]: 100%
- Emax [17]: 73%
- Emax [19]: 93%
- Ki [20]: 18000 nM

Compound: CCCCn1cc(CCCOc2ccc(C(=O)NCCCCN(CCC)CCc3ccc(O)c4[nH]c(=O)ccc34)cc2OC)nn1
- Ki [1]: 4600 nM
- Ki [2]: 25000 nM
- Ki [3]: 24 nM
- Ki [4]: 53 nM
- Ki [5]: 1.6 nM
- Ki [6]: 800 nM
- Ki [7]: 2800 nM
- Ki [8]: 3600 nM
- Ki [9]: 2400 nM
- EC50 [10]: 980 nM
- Emax [11]: 87%
- EC50 [12]: 1700 nM
- Emax [13]: 85%
- EC50 [14]: 3800 nM
- Emax [15]: 82%
- EC50 [16]: 7300 nM
- Emax [17]: 84%
- EC50 [18]: 140 nM
- Emax [19]: 86%

Compound: C#CC1=CC[C@H](N(CCC)CCCCNC(=O)c2ccc(OCCCc3cn(CCCC)nn3)c(OC)c2)CO1
- Ki [1]: 3900 nM
- Ki [2]: 48000 nM
- Ki [3]: 4.9 nM
- Ki [4]: 10 nM
- Ki [5]: 2.2 nM
- Ki [6]: 180 nM
- Ki [7]: 810 nM
- Ki [8]: 14000 nM
- Ki [9]: 860 nM
- EC50 [10]: 410 nM
- Emax [11]: 108%
- EC50 [12]: 2900 nM
- Emax [13]: 89%
- EC50 [14]: 90 nM
- Emax [15]: 88%
- EC50 [16]: 1900 nM
- Emax [17]: 84%
- EC50 [18]: 480 nM
- Emax [19]: 101%

Compound: CCCCn1cc(CCCOc2ccc(C(=O)NCCCCN(CCC)[C@@H]3CCc4c(O)cccc4C3)cc2OC)nn1
- Ki [1]: 23000 nM
- Ki [2]: 21000 nM
- Ki [3]: 18 nM
- Ki [4]: 30 nM
- Ki [5]: 1.2 nM
- Ki [6]: 290 nM
- Ki [7]: 200 nM
- Ki [8]: 1000 nM
- Ki [9]: 480 nM
- EC50 [10]: 830 nM
- Emax [11]: 27%
- Emax [13]: < 5%
- EC50 [14]: 530 nM
- Emax [15]: 36%
- Emax [17]: < 5%
- EC50 [18]: 30 nM
- Emax [19]: 56%

Compound: C#CC1=CC[C@@H](N(CCC)CCCCNC(=O)c2ccc(-c3ccccc3)cc2)CC1
- Ki [6]: 30 nM
- Ki [7]: 160 nM
- Ki [8]: 9000 nM
- Ki [9]: 620 nM
- Emax [11]: 104%
- Emax [13]: 100%
- Emax [15]: 92%
- Emax [19]: 93%
- Ki [20]: 13000 nM
